Converted amounts (≈) assume the structure as drawn.
Experiments:
Staphylococcus aureus [1] = experiment: Bactericidal activity against linezolid-resistant Staphylococcus aureus assessed as bacterial killing incubated for over night
Staphylococcus aureus [2] = experiment: Antibacterial activity against methicillin-susceptible Staphylococcus aureus ATCC 25923 assessed as bacterial growth inhibition incubated for 20 hrs by broth dilution method; assay type: functional
How it was run: (§1)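 Broth microdilution: 0.5 McFarland suspension from an overnight culture, diluted 1:100 in cation-adjusted Mueller Hinton broth (CAMHB), given serial dilutions of test agent for 20 h at 37 °C. MIC is the lowest concentration with no visible growth.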

Staphylococcus aureus [3] = experiment: Antibacterial activity against methicillin-susceptible Staphylococcus aureus ATCC 25923 in presence of 5% v/v serum; assay type: functional
Staphylococcus aureus [4] = experiment: Ratio of MBC to MIC against linezolid-resistant Staphylococcus aureus; assay type: functional
How it was run: (§2)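 For MBC, 5 μL from each well was spotted on agar and incubated overnight; MBC is the lowest concentration with no visible growth. Ratio taken as MBC over MIC.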

Staphylococcus aureus [5] = experiment: Bactericidal activity against methicillin-resistant Staphylococcus aureus ATCC 43300 assessed as bacterial killing incubated for over night; assay type: functional; how it was run: as §2
Staphylococcus aureus [6] = experiment: Bactericidal activity against heterogeneous vancomycin-intermediate Staphylococcus aureus Mu3 ATCC 700698 assessed as bacterial killing incubated for over night; assay type: functional; how it was run: as §2
Staphylococcus aureus [7] = experiment: Antibacterial activity against vancomycin-intermediate resistant Staphylococcus aureus Mu50 ATCC 700699 assessed as bacterial growth inhibition incubated for 20 hrs by broth dilution method; assay type: functional; how it was run: as §1
Staphylococcus aureus [8] = experiment: Ratio of MBC to MIC against methicillin-susceptible Staphylococcus aureus ATCC 25923; assay type: functional; how it was run: as §2
Staphylococcus aureus [9] = experiment: Antibacterial activity against vancomycin-resistant Staphylococcus aureus clinical isolate 10 assessed as bacterial growth inhibition after 20 hrs by broth microdilution assay; assay type: functional; how it was run: as §1
Staphylococcus aureus [10] = experiment: Antibacterial activity against methicillin-susceptible Staphylococcus aureus ATCC 25923 in presence of 10% v/v serum; assay type: functional
[11] = test system: Staphylococcus epidermidis; experiment: Antibacterial activity against Staphylococcus epidermidis ATCC 14990 assessed as zone of inhibition by disc diffusion method; assay type: functional
Staphylococcus aureus [12] = experiment: Antibacterial activity against vancomycin-intermediate resistant Staphylococcus aureus Mu50 ATCC 700699 assessed as zone of inhibition by disc diffusion method; assay type: functional
Staphylococcus aureus [13] = experiment: Antibacterial activity against methicillin-susceptible Staphylococcus aureus ATCC 25923 assessed as zone of inhibition by disc diffusion method; assay type: functional
Staphylococcus aureus [14] = experiment: Antibacterial activity against hospital acquired methicillin-resistant Staphylococcus aureus ATCC 43300 assessed as zone of inhibition by disc diffusion method; assay type: functional
Staphylococcus aureus [15] = experiment: Ratio of MBC to MIC against heterogeneous vancomycin-intermediate Staphylococcus aureus Mu3 ATCC 700698; assay type: functional; how it was run: as §2
Staphylococcus aureus [16] = experiment: Antibacterial activity against vancomycin-resistant Staphylococcus aureus HIP11714 assessed as inhibition of bacterial growth incubated for 20 hrs by broth microdilution method; assay type: functional; conditions: HIP11714, 20 h; how it was run: as §1
Staphylococcus aureus [17] = experiment: Antibacterial activity against vancomycin-intermediate Staphylococcus aureus clinical isolate 12 assessed as bacterial growth inhibition after 20 hrs by broth microdilution assay; assay type: functional; how it was run: as §1
Staphylococcus aureus [18] = experiment: Antibacterial activity against heterogeneous vancomycin-intermediate resistant Staphylococcus aureus Mu3 ATCC 700698 assessed as zone of inhibition by disc diffusion method; assay type: functional
Staphylococcus aureus [19] = experiment: Antibacterial activity against methicillin-resistant Staphylococcus aureus ATCC 43300 assessed as bacterial growth inhibition incubated for 20 hrs by broth dilution method; assay type: functional; how it was run: as §1
Enterococcus faecium = experiment: Antibacterial activity against vancomycin-resistant Enterococcus faecium ATCC 700221 assessed as zone of inhibition by disc diffusion method; assay type: functional
Staphylococcus aureus [20] = experiment: Antibacterial activity against community acquired methicillin-resistant Staphylococcus aureus BAA 1747 assessed as zone of inhibition by disc diffusion method; assay type: functional
Staphylococcus aureus [21] = experiment: Antibacterial activity against methicillin-susceptible Staphylococcus aureus ATCC 25923 in presence of 0.05% v/v albumin; assay type: functional
Staphylococcus aureus [22] = experiment: Antibacterial activity against vancomycin-resistant Staphylococcus aureus HIP11714 assessed as zone of inhibition by disc diffusion method; assay type: functional
Staphylococcus aureus [23] = experiment: Bactericidal activity against methicillin-susceptible Staphylococcus aureus ATCC 25923 assessed as bacterial killing incubated for over night; assay type: functional
How it was run: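 5 μL from each well was spotted on agar and incubated overnight. MBC was taken as the lowest concentration with no visible growth.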

Staphylococcus aureus [24] = experiment: Antibacterial activity against linezolid-resistant Staphylococcus aureus assessed as bacterial growth inhibition incubated for 20 hrs by broth dilution method; assay type: functional; how it was run: as §1
Bacillus anthracis = experiment: Antibacterial activity against Bacillus anthracis Sterne 34F2 assessed as zone of inhibition by disc diffusion method; assay type: functional
Staphylococcus aureus [25] = experiment: Ratio of MBC to MIC against methicillin-resistant Staphylococcus aureus ATCC 43300; assay type: functional; how it was run: as §2
Staphylococcus aureus [26] = experiment: Antibacterial activity against heterogeneous vancomycin-intermediate Staphylococcus aureus Mu3 ATCC 700698 assessed as bacterial growth inhibition incubated for 20 hrs by broth dilution method; assay type: functional; how it was run: as §1
Staphylococcus aureus [27] = experiment: Ratio of MBC to MIC against vancomycin-intermediate resistant Staphylococcus aureus Mu50 ATCC 700699; assay type: functional; how it was run: as §2
Enterococcus faecalis = experiment: Antibacterial activity against vancomycin-susceptible Enterococcus faecalis ATCC 29212 assessed as zone of inhibition by disc diffusion method; assay type: functional
Staphylococcus aureus [28] = experiment: Bactericidal activity against vancomycin-intermediate resistant Staphylococcus aureus Mu50 ATCC 700699 assessed as bacterial killing incubated for over night; assay type: functional; how it was run: as §2
Staphylococcus aureus [29] = experiment: Antibacterial activity against methicillin-susceptible Staphylococcus aureus ATCC 25923 in presence of glutathione; assay type: functional
How it was run: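 Broth microdilution MIC: a 0.5 McFarland suspension from overnight culture was diluted 1:100 in cation-adjusted Mueller Hinton broth supplemented with glutathione 100 μM. It was exposed to serial dilutions for 20 h at 37 °C. MIC was taken as the lowest concentration with no visible growth.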

`CN[C@H](CC(C)C)C(=O)N[C@H]1C(=O)N[C@@H](CC(N)=O)C(=O)N[C@H]2C(=O)N[C@H]3C(=O)N[C@H](C(=O)N[C@H](C(=O)O)c4cc(O)cc(O)c4-c4cc3ccc4O)[C@H](O)c3ccc(c(Cl)c3)Oc3cc2cc(c3O[C@@H]2O[C@H](CO)[C@@H](O)[C@H](O)[C@H]2O[C@H]2C[C@](C)(N)[C@H](O)[C@H](C)O2)Oc2ccc(cc2Cl)[C@H]1O` [VANCOMYCIN] gave an MBC (Staphylococcus aureus [1]) of 1.56 µM (≈ 2.26 µg/mL), an MIC (Staphylococcus aureus [2]) of 0.78 µM (≈ 1.13 µg/mL) and an MIC (Staphylococcus aureus [3]) of 0.78 µM. The Ratio (Staphylococcus aureus [4]) was 2, the MBC (Staphylococcus aureus [5]) was 0.78 µM (≈ 1.13 µg/mL) and the MBC (Staphylococcus aureus [6]) was 0.78 µM (≈ 1.13 µg/mL). The MIC (Staphylococcus aureus [7]) was 3.13 µM (≈ 4.54 µg/mL), the Ratio (Staphylococcus aureus [8]) was 2 and the MIC50 (Staphylococcus aureus [9]) was greater than 50 µM. For the same compound, the MIC90 (Staphylococcus aureus [9]) was greater than 50 µM, the MIC (Staphylococcus aureus [10]) was 0.78 µM and the “diameter of the inhibition zone (DIZ)” value [11] was 24 mm. For the same compound, the “diameter of the inhibition zone (DIZ)” value (Staphylococcus aureus [12]) was 20 mm, the “diameter of the inhibition zone (DIZ)” value (Staphylococcus aureus [13]) was 22 mm and the “diameter of the inhibition zone (DIZ)” value (Staphylococcus aureus [14]) was 21 mm. It also gave a Ratio (Staphylococcus aureus [15]) of 1, an MIC (Staphylococcus aureus [16]) greater than 50 µM and an MIC50 (Staphylococcus aureus [17]) of 3.13 µM (≈ 4.54 µg/mL). The MIC90 (Staphylococcus aureus [17]) was 3.13 µM (≈ 4.54 µg/mL), the “diameter of the inhibition zone (DIZ)” value (Staphylococcus aureus [18]) was 20 mm and the MIC (Staphylococcus aureus [19]) was 0.39 µM (≈ 0.565 µg/mL). The “diameter of the inhibition zone (DIZ)” value (Enterococcus faecium) was 0 mm, the “diameter of the inhibition zone (DIZ)” value (Staphylococcus aureus [20]) was 20 mm and the MIC (Staphylococcus aureus [21]) was 0.78 µM. The “diameter of the inhibition zone (DIZ)” value (Staphylococcus aureus [22]) was 11 mm, the MBC (Staphylococcus aureus [23]) was 1.56 µM (≈ 2.26 µg/mL) and the MIC (Staphylococcus aureus [24]) was 0.78 µM (≈ 1.13 µg/mL). The “diameter of the inhibition zone (DIZ)” value (Bacillus anthracis) was 26 mm, the Ratio (Staphylococcus aureus [25]) was 2 and the MIC (Staphylococcus aureus [26]) was 0.78 µM (≈ 1.13 µg/mL). The Ratio (Staphylococcus aureus [27]) was 1, the “diameter of the inhibition zone (DIZ)” value (Enterococcus faecalis) was 21 mm and the MBC (Staphylococcus aureus [28]) was 3.13 µM (≈ 4.54 µg/mL). It also gave an MIC (Staphylococcus aureus [29]) of 0.78 µM.
